The source made the active and inactive calls. The rule behind the calls is not given here.
Key:
D(2) dopamine receptor [1] = target: T1, D(2) dopamine receptor (Homo sapiens, UniProt P14416); assay: Adenylate cyclase assay carried out in LTK cells transfected with human Dopamine receptor D2; type: cell-based
D(2) dopamine receptor [2] = target: T1, D(2) dopamine receptor; assay: Intrinsic activity relative to dopamine for human Dopamine receptor D2 at 10 uM
Outline: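 Adenylate cyclase functional assay in LTK cells transfected with the human D2 receptor. […] Values are mean ± SEM over the stated number of experiments.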

D(2) dopamine receptor [3] = target: T1, D(2) dopamine receptor; assay: Binding affinity against cloned human Dopamine receptor D2 using [3H]spiperone as radioligand transfected in LTK cells
D(1A) dopamine receptor [4] = target: T2, D(1A) dopamine receptor (Homo sapiens, UniProt P21728); assay: Binding affinity against cloned human Dopamine receptor D1 using [125I]-SCH 23982 as radioligand transfected in HEK cells; type: cell-based, HEK293
D(1A) dopamine receptor [5] = target: T2, D(1A) dopamine receptor; assay: Adenylate cyclase assay carried out in LTK cells transfected with human Dopamine receptor D1; type: cell-based
D(2) dopamine receptor [6] = target: T1, D(2) dopamine receptor
Rattus norvegicus = assay: Ability to produce robust rotation in the lesioned rat after subcutaneous administration; type: functional; conditions: sc
[7] = target: Beta-1 adrenergic receptor (Homo sapiens, UniProt P08588); assay: Binding affinity against Beta-1 adrenergic receptor
[8] = target: 5-hydroxytryptamine receptor 2A (Bos taurus, UniProt Q75Z89); assay: Binding affinity against serotonergic 5-HT2 receptor
[9] = target: T3, 5-hydroxytryptamine receptor 1A (Mus musculus, UniProt Q64264); assay: Binding affinity against serotonergic 5-HT1a receptor
T3 sequence (Q64264 whole entry): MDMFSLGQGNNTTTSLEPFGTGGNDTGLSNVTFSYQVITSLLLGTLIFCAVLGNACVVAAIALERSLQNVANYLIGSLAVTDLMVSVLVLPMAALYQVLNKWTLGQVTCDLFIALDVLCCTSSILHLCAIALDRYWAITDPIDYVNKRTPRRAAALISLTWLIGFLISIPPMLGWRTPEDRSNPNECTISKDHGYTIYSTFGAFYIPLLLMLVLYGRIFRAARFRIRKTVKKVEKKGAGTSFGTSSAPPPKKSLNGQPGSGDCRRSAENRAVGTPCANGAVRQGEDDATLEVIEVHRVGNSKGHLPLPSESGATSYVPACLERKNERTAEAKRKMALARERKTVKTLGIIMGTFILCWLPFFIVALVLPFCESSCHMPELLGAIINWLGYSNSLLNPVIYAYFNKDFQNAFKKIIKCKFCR

[10] = target: T4, 5-hydroxytryptamine receptor 2C (Rattus norvegicus, UniProt P08909); assay: Binding affinity against serotonergic 5-HT1c receptor
T4 sequence (P08909 whole entry): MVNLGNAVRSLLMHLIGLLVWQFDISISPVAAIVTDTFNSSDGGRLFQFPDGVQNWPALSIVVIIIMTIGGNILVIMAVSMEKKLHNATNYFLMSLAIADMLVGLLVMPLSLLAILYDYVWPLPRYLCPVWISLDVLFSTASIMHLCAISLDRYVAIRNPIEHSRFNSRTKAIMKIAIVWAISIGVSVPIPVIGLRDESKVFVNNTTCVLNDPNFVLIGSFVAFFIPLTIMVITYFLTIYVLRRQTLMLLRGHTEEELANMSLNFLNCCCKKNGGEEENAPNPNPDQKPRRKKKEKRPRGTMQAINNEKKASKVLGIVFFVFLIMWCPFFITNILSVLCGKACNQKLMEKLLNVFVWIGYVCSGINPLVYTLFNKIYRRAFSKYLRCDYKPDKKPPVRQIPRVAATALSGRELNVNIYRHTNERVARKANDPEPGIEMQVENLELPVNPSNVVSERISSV

[11] = target: Beta-2 adrenergic receptor (Homo sapiens, UniProt P07550); assay: Binding affinity against Beta-2 adrenergic receptor
Beta-2 adrenergic receptor, sequence (P07550 whole entry): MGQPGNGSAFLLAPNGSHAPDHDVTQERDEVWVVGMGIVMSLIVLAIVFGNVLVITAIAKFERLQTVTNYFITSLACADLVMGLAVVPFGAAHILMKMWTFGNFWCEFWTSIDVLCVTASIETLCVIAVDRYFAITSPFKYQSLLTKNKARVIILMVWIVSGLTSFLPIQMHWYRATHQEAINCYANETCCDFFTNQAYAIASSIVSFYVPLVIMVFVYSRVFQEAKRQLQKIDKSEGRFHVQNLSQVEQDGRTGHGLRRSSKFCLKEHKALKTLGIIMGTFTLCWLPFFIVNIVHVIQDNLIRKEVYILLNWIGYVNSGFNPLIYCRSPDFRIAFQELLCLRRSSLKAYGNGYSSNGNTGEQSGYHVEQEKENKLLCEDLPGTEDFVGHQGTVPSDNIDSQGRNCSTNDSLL

T1 sequence (P14416 whole entry): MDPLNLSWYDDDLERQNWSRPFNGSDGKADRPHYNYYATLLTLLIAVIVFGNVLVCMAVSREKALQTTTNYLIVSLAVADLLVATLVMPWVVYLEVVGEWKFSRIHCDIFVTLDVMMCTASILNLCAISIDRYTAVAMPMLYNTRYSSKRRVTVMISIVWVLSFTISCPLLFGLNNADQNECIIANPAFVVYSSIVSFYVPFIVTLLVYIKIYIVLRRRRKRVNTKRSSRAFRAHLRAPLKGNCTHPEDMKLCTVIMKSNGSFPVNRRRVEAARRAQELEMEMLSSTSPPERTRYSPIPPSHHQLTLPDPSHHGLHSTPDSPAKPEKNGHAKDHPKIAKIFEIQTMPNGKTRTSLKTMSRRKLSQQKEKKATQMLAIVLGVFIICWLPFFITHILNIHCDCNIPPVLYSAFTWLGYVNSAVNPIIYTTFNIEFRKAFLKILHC
T2 sequence (P21728 whole entry): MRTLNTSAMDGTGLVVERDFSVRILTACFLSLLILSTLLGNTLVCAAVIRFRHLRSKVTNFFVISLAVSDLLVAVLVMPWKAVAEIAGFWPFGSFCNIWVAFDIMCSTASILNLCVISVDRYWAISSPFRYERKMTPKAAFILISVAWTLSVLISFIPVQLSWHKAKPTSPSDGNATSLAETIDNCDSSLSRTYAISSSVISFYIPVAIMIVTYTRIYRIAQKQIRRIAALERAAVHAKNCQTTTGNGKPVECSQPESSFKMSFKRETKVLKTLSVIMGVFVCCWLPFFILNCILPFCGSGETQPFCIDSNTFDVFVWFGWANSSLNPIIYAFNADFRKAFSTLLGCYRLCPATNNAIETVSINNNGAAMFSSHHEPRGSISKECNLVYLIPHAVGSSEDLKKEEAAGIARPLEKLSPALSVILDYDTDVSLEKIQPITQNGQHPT
5-hydroxytryptamine receptor 2A, sequence (Q75Z89 whole entry): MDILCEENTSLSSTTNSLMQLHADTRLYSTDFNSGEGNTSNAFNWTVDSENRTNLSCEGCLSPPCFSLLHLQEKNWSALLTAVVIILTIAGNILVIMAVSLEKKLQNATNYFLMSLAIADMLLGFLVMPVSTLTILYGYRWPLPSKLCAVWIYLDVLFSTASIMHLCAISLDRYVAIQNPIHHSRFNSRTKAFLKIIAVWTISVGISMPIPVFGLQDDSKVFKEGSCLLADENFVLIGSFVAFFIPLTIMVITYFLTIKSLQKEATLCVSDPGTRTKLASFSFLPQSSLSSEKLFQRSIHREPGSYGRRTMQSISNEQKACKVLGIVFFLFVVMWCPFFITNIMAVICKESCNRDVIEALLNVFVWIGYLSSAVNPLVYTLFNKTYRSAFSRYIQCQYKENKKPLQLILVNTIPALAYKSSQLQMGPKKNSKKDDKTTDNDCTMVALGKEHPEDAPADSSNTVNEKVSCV
Beta-1 adrenergic receptor, sequence (P08588 whole entry): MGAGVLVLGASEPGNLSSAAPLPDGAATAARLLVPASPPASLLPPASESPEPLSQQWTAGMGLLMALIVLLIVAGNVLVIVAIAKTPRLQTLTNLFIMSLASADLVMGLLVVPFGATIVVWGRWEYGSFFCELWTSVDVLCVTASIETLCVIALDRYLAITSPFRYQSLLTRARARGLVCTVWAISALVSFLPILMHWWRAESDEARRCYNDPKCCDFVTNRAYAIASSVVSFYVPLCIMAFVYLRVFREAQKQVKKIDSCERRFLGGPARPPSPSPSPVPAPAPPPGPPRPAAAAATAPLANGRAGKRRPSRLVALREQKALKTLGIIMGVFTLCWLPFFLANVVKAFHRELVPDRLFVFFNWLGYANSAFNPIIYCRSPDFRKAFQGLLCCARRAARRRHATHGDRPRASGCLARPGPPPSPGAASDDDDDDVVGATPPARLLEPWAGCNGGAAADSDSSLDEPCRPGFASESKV

With `NC[C@@H]1O[C@H](C23CC4CC(CC(C4)C2)C3)Cc2c1ccc(O)c2O` the EC50 (D(2) dopamine receptor [1]) was > 4 µM, the IA (D(2) dopamine receptor [2]) was 18% and the Ki (D(2) dopamine receptor [3]) was 1.55 µM.
With `CCCc1cc2c(s1)CN[C@H]1CCc3cc(O)c(O)cc3[C@H]21` the Ki (D(1A) dopamine receptor [4]) was 3.05 µM, the EC50 (D(2) dopamine receptor [1]) was > 10 µM and the EC50 (D(1A) dopamine receptor [5]) was 1.7 µM. It also gave an IA (D(2) dopamine receptor [2]) of 3% and a Ki (D(2) dopamine receptor [3]) of 4.02 µM.
With `Oc1cc2c(cc1O)[C@@H](c1ccccc1)CNCC2` [(R)-SKF-38393] the IA (D(2) dopamine receptor [6]) was “inactive” and the ED50 (Rattus norvegicus) was 0.02 µmol/kg.
`CCCc1cc2c(s1)CN[C@@H]1CCc3cc(O)c(O)cc3[C@@H]21` [A-86929] showed a Ki (D(1A) dopamine receptor [4]) of 0.049 µM, an EC50 (D(2) dopamine receptor [1]) of 3.9 µM and an EC50 (D(1A) dopamine receptor [5]) of 0.009 µM. It also gave a Ki (D(2) dopamine receptor [3]) of 0.71 µM.
`Oc1cc2c(cc1O)[C@H]1c3ccccc3CN[C@@H]1CC2` [DIHYDREXIDINE] was tested, and the Ki [7] was 1.5 µM, the ED50 (Rattus norvegicus) was 0.04 µmol/kg and the Ki [8] was > 3 µM. The Ki [9] was > 3 µM, the Ki [10] was 2.4 µM and the Ki [11] was 1.2 µM.

From ChEMBL document CHEMBL1128531 (J Med Chem, 1995)
